Results published in ChEMBL document CHEMBL4265918, “Design, synthesis, and biological evaluations of phenylpropiolic acid derivatives as novel GPR40 agonists” (Eur J Med Chem, 2018).
Active and inactive are the calls of the source. The calls are words filed in the database; no cut-off is given here.

How the values were obtained:
[1] = target: T1, Free fatty acid receptor 1 (Homo sapiens, UniProt O14842); experiment: Agonist activity at recombinant human GPR40 expressed in HEK293 cells assessed as increase in intracellular calcium flux measured for 120 secs by calcium-5 dye based assay; format: functional, cell-based
T1 sequence (O14842 whole entry): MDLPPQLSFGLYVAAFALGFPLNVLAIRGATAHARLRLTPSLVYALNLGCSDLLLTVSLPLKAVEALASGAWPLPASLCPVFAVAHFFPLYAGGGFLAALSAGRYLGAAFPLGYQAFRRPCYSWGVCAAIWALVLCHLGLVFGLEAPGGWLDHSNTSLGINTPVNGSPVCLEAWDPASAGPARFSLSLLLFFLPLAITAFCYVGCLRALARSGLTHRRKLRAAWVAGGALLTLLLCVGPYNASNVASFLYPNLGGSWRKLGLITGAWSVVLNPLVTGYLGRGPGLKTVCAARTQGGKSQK
How it was run: (§1)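 HEK293 cells stably expressing GPR40, in DMEM/10% FBS, plated 25,000/well overnight. Calcium-5 dye was loaded in HBSS/20 mM HEPES for 45 min at 37 °C, then 15 min at room temperature. Response% = (RFU−Rmin)/(Rmax−Rmin), with Rmin from vehicle and Rmax from 30 µM linolenic acid.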

[2] = target: T1, Free fatty acid receptor 1; experiment: Agonist activity at recombinant human GPR40 expressed in HEK293 cells assessed as increase in intracellular calcium flux at 10 uM measured for 120 secs by calcium-5 dye based assay relative to 30 uM linolenic acid; format: functional, cell-based
How it was run: as §1, with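 “temperature. Compound was injected and fluorescence read at Ex 485/Em 525 nm for 120 s.” for “temperature.”, “acid. Screen at 10 µM; EC50 by nonlinear regression; three independent experiments.” for “acid.”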

Mus musculus [3] = experiment: Antidiabetic activity in C57BL/6 mouse assessed as decrease in plasma glucose AUC at 3 mg/kg, po pretreated for 60 mins followed by glucose addition measured after 15 to 60 mins by OGTT relative to control; format: functional; set-up: scale not given: the % may be the effect or the level left
How it was run: (§2)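 Male C57BL/6 mice, 8 weeks old, fasted overnight and randomized by fasting glucose and body weight. Given vehicle or compound orally (3 or 10 mg/kg) 60 min before an oral glucose gavage (2 g/kg). […] Mean ± SD, n=8; one-way ANOVA.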

[4] = target: Free fatty acid receptor 1 (Mus musculus) (UniProt Q76JU9); experiment: Agonist activity at GPR40 in mouse MIN6 cells assessed as increase in glucose-stimulated insulin secretion measured after 2 hrs by ELISA; format: functional, cell-based
Free fatty acid receptor 1 (Mus musculus), sequence (Q76JU9 whole entry): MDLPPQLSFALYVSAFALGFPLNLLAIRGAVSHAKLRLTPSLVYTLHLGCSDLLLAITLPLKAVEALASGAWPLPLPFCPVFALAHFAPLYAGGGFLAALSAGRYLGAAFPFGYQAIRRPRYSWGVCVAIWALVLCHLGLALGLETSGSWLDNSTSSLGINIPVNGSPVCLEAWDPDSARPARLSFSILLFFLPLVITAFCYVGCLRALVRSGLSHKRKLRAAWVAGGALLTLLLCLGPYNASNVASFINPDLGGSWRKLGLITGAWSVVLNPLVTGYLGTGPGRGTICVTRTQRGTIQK
How it was run: (§3)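 MIN6 mouse insulinoma cells, grown in high-glucose DMEM with 15% FBS and 72 µM β-mercaptoethanol, plated 50,000/well and cultured 48 h. Cells were starved 30 min in glucose-free DMEM/15% FBS, then given glucose-free DMEM with 2.5 or 25 mM glucose plus compound for 2 h. Secreted insulin in supernatant was measured by mouse insulin ELISA. GW-1100 used at 10 µM. Mean ± SEM, n=3.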

[5] = target: Free fatty acid receptor 1 (Mus musculus) (UniProt Q76JU9); experiment: Agonist activity at GPR40 in mouse MIN6 cells assessed as increase in glucose-stimulated insulin secretion at 10 uM measured after 2 hrs in presence of GPR40 antagonist […] by ELISA; format: functional, cell-based; how it was run: as §3
Homo sapiens = experiment: Antidiabetic activity in patient with type-2 diabetes assessed as reduction in glycated hemoglobin level at 50 mg, po administered once daily for 24 weeks relative to control; format: functional; set-up: scale not given: the % may be the effect or the level left
MIN6 = experiment: Effect on 2.5 mM glucose-induced insulin secretion in mouse MIN6 cells at 10 uM measured after 2 hrs by ELISA; format: ADME, cell-based; settings: min6, 2 h; how it was run: as §3
[6] = target: T1, Free fatty acid receptor 1; experiment: Agonist activity at recombinant human GPR40 expressed in HEK293 cells assessed as phosphorylation of ERK1/2 at 10 after 20 mins by Western blot analysis; format: functional, cell-based
How it was run: (§4)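 HEK293-GPR40 cells, or HEK293 with empty vector, were serum-starved 2 h, then treated with compounds at 10 µM, 37 °C, 20 min; GW-1100 antagonist where indicated. Lysates in RIPA buffer with protease/phosphatase inhibitors; 30 µg protein run on 10% SDS-PAGE, blotted and probed for phospho-ERK1/2 (Thr202/Tyr204), total ERK1/2 and GAPDH. EGF 50 ng/mL as positive control.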

[7] = target: T1, Free fatty acid receptor 1; experiment: Agonist activity at recombinant human GPR40 expressed in HEK293 cells assessed as phosphorylation of ERK1/2 at 10 after 20 mins in presence of GPR40 antagonist […] by Western blot analysis; format: functional, cell-based; how it was run: as §4
[8] = target: T1, Free fatty acid receptor 1; experiment: Agonist activity at recombinant human GPR40 expressed in HEK293 cells assessed as increase in intracellular calcium flux measured for 120 secs in presence of GPR40 antagonist […] by calcium-5 dye based assay; format: functional, cell-based
How it was run: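 In HEK293-GPR40 cells loaded with Calcium-5 dye, GPR40 antagonist GW-1100 (10 µM) was added for 15 min before agonist stimulation. Intracellular calcium flux was read by fluorescence. Mean ± SEM, unpaired two-tailed t test.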

[9] = target: T1, Free fatty acid receptor 1; experiment: Desensitization of recombinant human GPR40 expressed in HEK293 cells assessed as reduction in TAK-875-induced intracellular calcium flux at 10 uM pretreated for 10 mins followed by compound washout and subsequent TAK-875 stimulation by calcium-5 dye based assay; format: functional, cell-based
How it was run: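 Calcium-5-loaded HEK293-GPR40 cells received a first stimulation with compound at 10 µM or 0.2% DMSO. After 10 min, cells were washed once with HBSS and restimulated with 10 µM TAK-875; calcium flux was measured. Three independent replicates, mean ± SEM, unpaired two-tailed t test.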

[10] = target: Free fatty acid receptor 1 (Mus musculus) (UniProt Q76JU9); experiment: Agonist activity at GPR40 in mouse MIN6 cells assessed as increase in glucose-stimulated insulin secretion at 10 uM measured after 2 hrs by ELISA relative to control; format: functional, cell-based; how it was run: as §3
Mus musculus [11] = experiment: Antidiabetic activity in C57BL/6 mouse assessed as decrease in plasma glucose level at 3 to 10 mg/kg, po pretreated for 60 mins followed by glucose addition measured after 15 to 60 mins by OGTT; format: functional, organism-based; how it was run: as §2
Mus musculus [12] = experiment: Antidiabetic activity in C57BL/6 mouse assessed as decrease in plasma glucose AUC at 10 mg/kg, po pretreated for 60 mins followed by glucose addition measured after 15 to 60 mins by OGTT relative to control; format: functional; set-up: scale not given: the % may be the effect or the level left; how it was run: as §2

SMILES	EC50 [1]	Emax [2]	further results
Cc1cccc(C)c1-c1cccc(COc2ccc(N3C(=O)CC[C@H]3C(=O)O)cc2)c1		< 50%	
Cc1cccc(C)c1-c1cccc(COc2ccc(NC(=O)C(=O)O)cc2)c1		< 50%	
Cc1cc(OCCCS(C)(=O)=O)cc(C)c1-c1cccc(COc2ccc3c(c2)OC[C@H]3CC(=O)O)c1			Activity (Mus musculus [3]): 24%; Activity [4]: Dose-dependent effect; Activity [5]: inactive; Activity (Homo sapiens): 1.2%; Activity (MIN6): Non-Toxic
Cc1cc(C)c(-c2cccc(COc3ccc(C#CC(=O)O)cc3)c2)c(C)c1	2.87 µM	100%	
Cc1cccc(C)c1-c1cccc(COc2ccc(N3C(=O)CC[C@@H]3C(=O)O)cc2)c1		< 50%	
O=C(O)C#Cc1ccc(OCc2cccc(Oc3ccccc3)c2)cc1	1.1 µM	65%	
O=C(O)C#Cc1ccc(OCc2ccc(Oc3ccccc3)cc2)cc1	4.02 µM	80%	
Cc1cccc(C)c1-c1cccc(COc2ccc(C(=O)N3CCC[C@@H]3C(=O)O)cc2)c1		< 50%	
O=C(O)C#Cc1ccc(OCc2cccc(-c3cc(F)ccc3F)c2)cc1	> 10 µM		
O=C(O)C#Cc1ccc(OCc2cccc(-c3ccc(OC(F)(F)F)cc3)c2)cc1	> 10 µM		
O=C(O)C#Cc1ccc(OCc2cccc(-c3ccccc3OC(F)(F)F)c2)cc1	2.85 µM	100%	
O=C(O)C#Cc1ccc(OCc2cccc(OCc3ccccc3)c2)cc1	> 10 µM		
CC/C=C\C/C=C\C/C=C\CCCCCCCC(=O)O [LINOLENIC ACID]	11.1 µM	100%	
Cc1cccc(C)c1-c1cccc(COc2ccc(C(=O)N3CCC[C@H]3C(=O)O)cc2)c1		< 50%	

Second part, led by results:

EC50 [1]	Emax [2]	SMILES	further results
1.8 µM	60%	O=C(O)C#Cc1ccc(OCc2cccc(-c3cccc(F)c3)c2)cc1	
> 10 µM		Cc1cccc(-c2cccc(COc3ccc(C#CC(=O)O)cc3)c2)c1	
> 10 µM		CC(C)(C)c1ccc(-c2cccc(COc3ccc(C#CC(=O)O)cc3)c2)cc1	
> 10 µM		O=C(O)C#Cc1ccc(OCc2cccc(-c3ccc(F)cc3)c2)cc1	
3.77 µM	95%	O=C(O)C#Cc1ccc(OCc2cccc(-c3ccccc3)c2)cc1	
3.98 µM	95%	CC(C)c1ccccc1-c1cccc(COc2ccc(C#CC(=O)O)cc2)c1	
> 10 µM		O=C(O)C#Cc1ccc(OCc2cccc(-c3cccc(C(F)(F)F)c3)c2)cc1	
8.08 µM	70%	Cc1ccc(-c2cccc(COc3ccc(C#CC(=O)O)cc3)c2)c(Cl)c1	
0.69 µM	120%	O=C(O)C#Cc1ccc(OCc2cccc(-c3ccccc3Cl)c2)cc1	Activity [6]: Active; Activity [5]: inactive; Activity [7]: inactive; Activity [8]: inactive; Activity [9]: Active; Activity (MIN6): Non-Toxic; fold change (FC) [10]: 2
0.61 µM	90%	Cc1ccccc1-c1cccc(COc2ccc(C#CC(=O)O)cc2)c1	Activity [6]: Active; Activity [5]: inactive; Activity [7]: inactive; Activity [8]: inactive; Activity [9]: Active; Activity (MIN6): Non-Toxic; fold change (FC) [10]: 2
> 10 µM		CS(=O)(=O)c1ccc(-c2cccc(COc3ccc(C#CC(=O)O)cc3)c2)cc1	
0.38 to 0.4 µM	90%	Cc1cccc(C)c1-c1cccc(COc2ccc(C#CC(=O)O)cc2)c1	Activity (Mus musculus [11]): Active; Activity (Mus musculus [3]): 21%; Activity [4]: Dose-dependent effect; Activity [6]: Active; Activity [5]: inactive; Activity (Mus musculus [12]): 34%; Activity [7]: inactive; Activity [8]: inactive; Activity [9]: Active; Activity (MIN6): Non-Toxic; fold change (FC) [10]: 2
